{"source": "ChEMBL document CHEMBL4610063", "about": "“Mangiferin: A promising natural xanthone from Mangifera indica for the control of acyclovir - resistant herpes simplex virus 1 infection” (Bioorg Med Chem, 2020)", "key": {"[1]": {"assay": "Toxicity in Balb/c mouse infected with ACV-resistant Herpes simplex virus 1 AR-29 assessed as effect on body weight at 0.7% w/w applied topically 5 times a day at 3 hrs interval for 10 days measured on day 10 post infection", "settings": "in vivo, topical_or_ocular"}, "Human alphaherpesvirus 1 [2]": {"system": "Human alphaherpesvirus 1", "assay": "Antiviral activity against ACV-sensitive Herpes simplex virus 1 KOS infected in African green monkey Vero cells assessed as suppression of viral replication by measuring reduction in ICP4 production at 12.5 ug/ml measured after 24 hrs by immunofluorescence assay relative to control", "format": "functional, strain KOS", "set-up": "scale not given: the % may be the effect or the level left", "method_in_brief": "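Vero cells on coverslips infected with HSV-1 KOS and given mangiferin 1.56–12.5 μg/mL at 0 h. At 24 h cells fixed in cold acetone, blocked with skim milk, stained with mouse anti-ICP4 and FITC anti-mouse IgG; 100 cells per coverslip scored by fluorescence microscopy. Inhibition relative to infected untreated cells; duplicate independent experiments.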"}, "Human alphaherpesvirus 1 [3]": {"system": "Human alphaherpesvirus 1", "assay": "Antiviral activity against ACV-resistant Herpes simplex virus 1 AR-29 infected in male Balb/c mouse assessed as change in epidermis thickness at 0.7% w/w applied topically 5 times a day at 3 hrs interval for 10 days measured on day 10 post infection by H and E staining based histological analysis", "format": "functional, organism-based"}, "Human alphaherpesvirus 1 [4]": {"system": "Human alphaherpesvirus 1", "assay": "Antiviral activity against ACV-sensitive Herpes simplex virus 1 KOS infected in male Balb/c mouse assessed as change in dermis thickness at 0.7% w/w applied topically 5 times a day at 3 hrs interval for 10 days measured on day 10 post infection by H and E staining based histological analysis", "settings": "strain KOS"}, "Human alphaherpesvirus 1 [5]": {"system": "Human alphaherpesvirus 1", "assay": "Antiviral activity against ACV-resistant Herpes simplex virus 1 AR-29 infected in African green monkey Vero cells assessed as inhibition of viral adsorption at 25 ug/mL preincubated for 30 mins and measured after 1 hr by plaque reduction assay relative to control", "format": "functional", "settings": "Human alphaherpesvirus 1, AR-29, Vero", "method_in_brief": "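Vero cells pre-chilled 30 min at 4 °C, then given mangiferin (3.12–25 μg/mL) together with HSV-1 AR-29 (10^5 PFU/mL) for 1 h adsorption at 4 °C. Plaque reduction assay follows: nutrient agarose overlay with 25 mM MgCl2, 72 h at 37 °C/5% CO2, formaldehyde fixation, crystal violet stain. %VI = [1 − PFU treated/PFU virus control] × 100.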"}, "[6]": {"assay": "Selectivity index, ratio of CC50 for African green monkey Vero cells to IC50 for Herpes simplex virus 1 AR-29 infected in African green monkey Vero cells", "format": "toxicity", "settings": "read-out: Ratio CC50/IC50", "method_in_brief": "(§1)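 SI = CC50 (Vero, MTT, 72 h) / IC50 from plaque reduction with mangiferin added at infection (0 h) against HSV-1 AR-29 or KOS; IC50 by linear regression of viral inhibition curves.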"}, "Human alphaherpesvirus 1 [7]": {"system": "Human alphaherpesvirus 1", "assay": "Antiviral activity against ACV-sensitive Herpes simplex virus 1 KOS infected in female Balb/c mouse assessed as change in dermis thickness at 0.7% w/w applied topically 5 times a day at 3 hrs interval for 10 days measured on day 10 post infection by H and E staining based histological analysis", "settings": "strain KOS"}, "Human alphaherpesvirus 1 [8]": {"system": "Human alphaherpesvirus 1", "assay": "Antiviral activity against ACV-resistant Herpes simplex virus 1 AR-29 infected in male Balb/c mouse assessed as reduction in ulcerated lesion at 0.7% w/w applied topically 5 times a day at 3 hrs interval for 10 days measured on day 5 post infection", "format": "functional, organism-based", "method_in_brief": "(§2)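 Balb/c mice, 5 weeks old, six per group. Right mid-flank depilated under i.p. anaesthesia, needle-scarified 24 h later and inoculated with 70 μL HSV-1 AR-29 (10^5 PFU/mL). Topical 0.7% w/w O/W emulsion or ACV cream (50 mg/g) starts 4 h post-infection, 5 times daily for 10 days. Lesions are scored daily.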"}, "Human alphaherpesvirus 1 [9]": {"system": "Human alphaherpesvirus 1", "assay": "Antiviral activity against ACV-sensitive Herpes simplex virus 1 KOS infected in male Balb/c mouse assessed as reduction in ulcerated lesion at 0.7% w/w applied topically 5 times a day at 3 hrs interval for 10 days measured on day 5 post infection", "format": "functional, organism-based", "settings": "strain KOS", "method_in_brief": "(§3)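 Balb/c mice (5 weeks, 22–27 g; six per group, sexes tested separately) had the right mid-flank depilated under i.p. anaesthesia and needle-scarified 24 h later. They were inoculated with 70 μL HSV-1 KOS (10^5 PFU/mL). From 4 h post-infection, O/W emulsion with 0.7% w/w mangiferin or ACV cream (50 mg/g) was applied topically 5 times daily for 10 days. Lesions were scored daily.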"}, "Human alphaherpesvirus 1 [10]": {"system": "Human alphaherpesvirus 1", "assay": "Virucidal activity against ACV-resistant Herpes simplex virus 1 AR-29 infected in African green monkey Vero cells assessed as inhibition of viral inhibition at 3.12 to 25 ug/mL measured after 1 hr by plaque reduction assay", "format": "functional, organism-based", "method_in_brief": "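HSV-1 AR-29 suspension is incubated with mangiferin (3.12–25 μg/mL) for 1 h at 37 °C, then titrated by plaque reduction on Vero cells. Agarose/MgCl2 overlay, 72 h, crystal violet stain. %VI is taken against virus control. Triplicate independent experiments.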"}, "Human alphaherpesvirus 1 [11]": {"system": "Human alphaherpesvirus 1", "assay": "Antiviral activity against ACV-sensitive Herpes simplex virus 1 KOS infected in male Balb/c mouse assessed as reduction in vesicles at 0.7% w/w applied topically 5 times a day at 3 hrs interval for 10 days measured on day 2 post infection", "format": "functional, organism-based", "settings": "strain KOS", "method_in_brief": "as §3"}, "[12]": {"assay": "Cytotoxicity against African green monkey Vero cells assessed as reduction in cell viability incubated for 72 hrs by MTT assay", "format": "cell-based", "settings": "chlorocebus sabaeus", "method_in_brief": "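Vero cells exposed to mangiferin 31.25–500 μg/mL for 72 h at 37 °C, 5% CO2. Viability read by MTT as At/Ac × 100 versus untreated cells; CC50 from linear regression.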"}, "Human alphaherpesvirus 1 [13]": {"system": "Human alphaherpesvirus 1", "assay": "Antiviral activity against ACV-resistant Herpes simplex virus 1 AR-29 infected in female Balb/c mouse assessed as change in dermis thickness at 0.7% w/w applied topically 5 times a day at 3 hrs interval for 10 days measured on day 10 post infection by H and E staining based histological analysis", "format": "functional, organism-based"}, "[14]": {"assay": "Selectivity index, ratio of CC50 for African green monkey Vero cells to IC50 for Herpes simplex virus 1 KOS infected in African green monkey Vero cells", "format": "toxicity", "settings": "read-out: Ratio CC50/IC50", "method_in_brief": "as §1"}, "Human alphaherpesvirus 1 [15]": {"system": "Human alphaherpesvirus 1", "assay": "Antiviral activity against ACV-sensitive Herpes simplex virus 1 KOS infected in African green monkey Vero cells assessed as inhibition of viral adsorption at 3.12 ug/mL preincubated for 30 mins and measured after 1 hr by plaque reduction assay relative to control", "format": "functional", "settings": "Human alphaherpesvirus 1, strain KOS", "method_in_brief": "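Vero cells pre-chilled 30 min at 4 °C, then given mangiferin (3.12–25 μg/mL) together with HSV-1 KOS (10^5 PFU/mL); 1 h adsorption at 4 °C, then plaque reduction: agarose/DMEM overlay with 25 mM MgCl2, 72 h at 37 °C, formaldehyde fixation, crystal violet stain. %VI = 1 − PFU treated/PFU virus control; triplicate independent experiments.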"}, "Human alphaherpesvirus 1 [16]": {"system": "Human alphaherpesvirus 1", "assay": "Antiviral activity against ACV-resistant Herpes simplex virus 1 AR-29 infected in male Balb/c mouse assessed as change in dermis thickness at 0.7% w/w applied topically 5 times a day at 3 hrs interval for 10 days measured on day 10 post infection by H and E staining based histological analysis", "format": "functional, organism-based"}, "Human alphaherpesvirus 1 [17]": {"system": "Human alphaherpesvirus 1", "assay": "Antiviral activity against ACV-resistant Herpes simplex virus 1 AR-29 infected in male Balb/c mouse assessed as reduction in zosteriform lesion at 0.7% w/w applied topically 5 times a day at 3 hrs interval for 10 days measured on day 5 post infection", "format": "functional, organism-based", "method_in_brief": "as §2"}}, "note": "Active and inactive are the calls of the source. The rule behind the calls is not given here.", "data": [{"compound": "O=c1c2cc(O)c(O)cc2oc2cc(O)c([C@@H]3O[C@H](CO)[C@@H](O)[C@H](O)[C@H]3O)c(O)c12", "note": "[MANGIFERIN]", "values": [{"measurement": "Activity", "setting": "[1]", "value": "Non-Toxic"}, {"measurement": "Activity", "setting": "Human alphaherpesvirus 1 [2]", "value": 29.6, "unit": "%"}, {"measurement": "Activity", "setting": "Human alphaherpesvirus 1 [3]", "value": "inactive"}, {"measurement": "Activity", "setting": "Human alphaherpesvirus 1 [4]", "value": "inactive"}, {"measurement": "inhibition at 25 µg/mL", "setting": "Human alphaherpesvirus 1 [5]", "value": 74, "unit": "%"}, {"measurement": "selectivity ratio", "setting": "[6]", "value": "> 172"}, {"measurement": "Activity", "setting": "Human alphaherpesvirus 1 [7]", "value": "inactive"}, {"measurement": "Activity", "setting": "Human alphaherpesvirus 1 [8]", "value": "Active"}, {"measurement": "Activity", "setting": "Human alphaherpesvirus 1 [9]", "value": "inactive"}, {"measurement": "inhibition", "setting": "Human alphaherpesvirus 1 [10]", "value": "Active"}, {"measurement": "Activity", "setting": "Human alphaherpesvirus 1 [11]", "value": "inactive"}, {"measurement": "CC50 at 72 h", "setting": "[12]", "value": "> 500", "unit": "µg/mL"}, {"measurement": "Activity", "setting": "Human alphaherpesvirus 1 [13]", "value": "inactive"}, {"measurement": "selectivity ratio", "setting": "[14]", "value": "> 143"}, {"measurement": "inhibition at 3.12 µg/mL", "setting": "Human alphaherpesvirus 1 [15]", "value": 29.2, "unit": "%"}, {"measurement": "Activity", "setting": "Human alphaherpesvirus 1 [16]", "value": "inactive"}, {"measurement": "Activity", "setting": "Human alphaherpesvirus 1 [17]", "value": "Active"}]}]}
